Test [1] is described as follows: Her2 expression decrease, cell viability multiplex – SKBR3 breast tumor cells, AlphaScreen, ATP viability, primary screen (AID 461;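 active = Her2 level under about 52% in both replicate screens, with viability over 70% of control, limit read from the data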;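 as to Her2 level: lower value means less Her2 protein in the cells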;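 as to viability: percent of carrier control wells set as 100% viability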). The note with it: SKBR3 Her2 protein level, 18-24 h, measured here: SKBR3 viability, ATP luminescence, at 10 µM.
Test [2] has as its target Receptor tyrosine-protein kinase erbB-2 (Homo sapiens) (UniProt P04626). The test is described as above. The settings on record: 18-24 h, at 10 µM, stronger effect = lower value.
The nature of test [3]: reduced viability of SK-BR-3 breast cancer cells – cell-based, 24 h, human, pilot screen (AID 572).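 Also: compound exposure lasted between 18 and 24 h rather than exactly 24 h; 100% = carrier-treated control wells.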 The note with it: SK-BR-3 viability, CellTiter-Glo luminescence, at 10 µM, stronger effect = lower value.
Test [4] is described as follows: HUVEC growth inhibition – cell-based, human, primary screen (AID 575;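 active = viability at or below 30% in both replicate assays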;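 also: 100% = median of untreated cell wells with 0.1% DMSO on each plate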). The settings on record: HUVEC proliferation, CellTiter-Glo luminescence, 72 h; at 10 µM; stronger effect = lower value. An outline of the steps: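 system = HUVEC primary cells | amount = 1250 cells/well | buffer or medium = supplemented EBM, 2% fetal bovine serum | dosing = single-point 10 µM, DMSO 0.1% final | times = 72 h compound incubation | detection = CTG luminescence | read-out = % viability relative to median vehicle-well signal on each plate | control set = vehicle and MePR control wells | format = collagen-coated 384-well format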

The nature of test [5]: H69AR cell proliferation blockers – human, duplicate replicates, primary screen (AID 580;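 active = viability at or under a set limit in both replicates, limit being median viability minus 3 SD, cut at about 48% in these data, passing the limit was not always enough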;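 also: 100% = mean luminescence of untreated wells and 0% = no signal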). The note with it: H69AR lung tumor cells viability, ATP luminescence, 72 h; at 10 µM; stronger effect = lower value.
Test [6] can be described thus: MRP1 drug-resistance reversers in H69AR cells – cell-based, doxorubicin co-treatment, pilot screen (AID 601;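 active = viability loss from added drug above about 55%, and viability with drug at most 40%, in both replicates, limit read from the data, passing the limit was not always enough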). The settings on record: CellTiter-Glo, 72 h, at 10 µM; for differential viability (reversal): stronger effect = higher value.
Test [7] can be described thus: yeast transport mutant growth inhibition pilot in 384-well plates, post-Golgi transport modulator project (AID 636; in the data active = inhibition above about 31%). The note with it: absorbance 615 nm, about 18 h, stronger effect = higher value.
Test [8] is described as follows: growth suppression of yeast trafficking mutant, preliminary HTS, modulators of trafficking downstream of Golgi apparatus project, 1536-format plate, OD 615 nm (AID 637; in the data active = inhibition above about 30%). The note with it: yeast transport mutant growth, absorbance 615 nm, 18 h; stronger effect = higher value.
The mark [9] stands for this setting: H69AR cells + 2 uM doxorubicin, measured here: viability with 2 uM doxorubicin, stronger effect = lower value.
Where [10] appears, read: H69AR cells, compound alone cytotoxicity.

Active and inactive are the calls of the source.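 The calls were made as follows, unless noted: active = viability at or below 10% of carrier control in both of two separate runs; inconclusive = viability at or below 10% in only one of the two runs; inactive = the rest.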

Chain of Receptor tyrosine-protein kinase erbB-2 (Homo sapiens) (P04626 whole entry, looked up): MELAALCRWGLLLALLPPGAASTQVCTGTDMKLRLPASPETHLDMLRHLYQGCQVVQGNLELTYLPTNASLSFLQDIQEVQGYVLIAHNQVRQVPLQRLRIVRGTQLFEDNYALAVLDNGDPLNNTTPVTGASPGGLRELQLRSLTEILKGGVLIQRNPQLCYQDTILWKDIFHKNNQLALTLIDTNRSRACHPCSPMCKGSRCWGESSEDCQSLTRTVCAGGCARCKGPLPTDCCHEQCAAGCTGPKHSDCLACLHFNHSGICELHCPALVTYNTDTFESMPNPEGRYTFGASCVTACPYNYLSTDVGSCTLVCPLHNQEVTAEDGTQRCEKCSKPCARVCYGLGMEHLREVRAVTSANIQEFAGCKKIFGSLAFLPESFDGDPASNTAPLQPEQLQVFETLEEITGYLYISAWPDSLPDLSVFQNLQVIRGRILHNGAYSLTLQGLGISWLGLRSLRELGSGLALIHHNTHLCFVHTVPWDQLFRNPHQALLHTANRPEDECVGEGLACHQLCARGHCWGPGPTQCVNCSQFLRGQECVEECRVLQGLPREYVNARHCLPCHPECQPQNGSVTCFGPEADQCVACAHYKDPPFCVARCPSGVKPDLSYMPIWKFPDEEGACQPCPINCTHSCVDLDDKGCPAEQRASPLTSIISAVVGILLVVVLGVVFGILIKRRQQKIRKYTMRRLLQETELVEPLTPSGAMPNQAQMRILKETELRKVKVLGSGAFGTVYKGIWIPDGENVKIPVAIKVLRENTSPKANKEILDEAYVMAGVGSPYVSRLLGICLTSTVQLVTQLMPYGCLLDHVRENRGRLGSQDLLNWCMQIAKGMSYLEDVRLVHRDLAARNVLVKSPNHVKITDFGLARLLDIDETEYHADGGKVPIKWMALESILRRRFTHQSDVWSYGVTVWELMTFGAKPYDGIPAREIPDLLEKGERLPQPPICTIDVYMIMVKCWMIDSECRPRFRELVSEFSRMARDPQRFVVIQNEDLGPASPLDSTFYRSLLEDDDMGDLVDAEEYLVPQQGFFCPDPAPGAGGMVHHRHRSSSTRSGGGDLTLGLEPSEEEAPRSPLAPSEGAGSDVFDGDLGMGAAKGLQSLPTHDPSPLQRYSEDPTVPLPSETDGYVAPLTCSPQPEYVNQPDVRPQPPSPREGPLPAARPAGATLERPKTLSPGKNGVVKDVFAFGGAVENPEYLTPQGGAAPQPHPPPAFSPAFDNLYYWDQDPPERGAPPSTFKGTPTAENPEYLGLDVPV

In the case of `COc1cc(=O)[nH]c(SCc2c(F)c(F)c(F)c(F)c2F)n1`, the viability in test [1] is 95%; in test [3] it was 95% (inactive); in test [4] it was 94% (inactive); in test [5], 91.5% (inactive); in test [6] (setting [9]), 93.2%; in test [6] (setting [10]) it was 91.5%. Also, the Her2 level in test [2] was 95.5% (inactive). Besides, the differential viability (reversal) in test [6] (H69AR cells + 2 uM doxorubicin) is -1.69% (inactive). Besides, the inhibition in test [7] was -5.6% (inactive); in test [8] it was -10% (inactive).

As for `COc1cccc(-c2cc(C(=O)N3CCc4ccccc4C3)no2)c1`, the viability in test [1] is 99.5%; in test [3], 99.5% (inactive); in test [4] it was 67.7% (inactive); in test [5] it was 96.8% (inactive); in test [6] (setting [9]), 103%; in test [6] (setting [10]) it was 96.8%. The Her2 level in test [2] was 104% (inactive). For the same compound, the differential viability (reversal) in test [6] (H69AR cells + 2 uM doxorubicin) was -5.97% (inactive). In addition, the inhibition in test [7] was -8.51% (inactive); in test [8] it was -4.59% (inactive).

Take `OCc1cn(-c2ccccc2)nc1-c1ccc2c(c1)OCCO2`: the viability in test [1] was 93%; in test [3], 93% (inactive); in test [4], 70.5% (inactive); in test [5], 83.9% (inactive); in test [6] (setting [9]) it was 88.3%; in test [6] (setting [10]), 83.9%. For the same compound, the Her2 level in test [2] is 102% (inactive). Besides, the differential viability (reversal) in test [6] (H69AR cells + 2 uM doxorubicin) is -4.38% (inactive). Besides, the inhibition in test [7] was -7.95% (inactive); in test [8], -4.44% (inactive).

In the case of `COc1ccc(C(=O)NCc2ccccc2OC)cc1`, the viability in test [1] was 110%; in test [3], 110% (inactive); in test [4], 93.8% (inactive); in test [5], 105% (inactive); in test [6] (setting [9]), 95.8%; in test [6] (setting [10]), 105%. In addition, the Her2 level in test [2] was 100% (inactive). The differential viability (reversal) in test [6] (H69AR cells + 2 uM doxorubicin) is 9.52% (inactive). Also, the inhibition in test [7] is -6.58% (inactive); in test [8], -3.17% (inactive).

On to `CCOC(=O)c1ccc(-n2c(=O)[nH]c3ccccc3c2=O)cc1`, for which the viability in test [1] was 102%; in test [3] it was 102% (inactive); in test [4], 105% (inactive); in test [5], 93.1% (inactive); in test [6] (setting [9]) it was 90.4%; in test [6] (setting [10]), 93.1%. In addition, in test [2], the Her2 level is 120% (inactive). The differential viability (reversal) in test [6] (H69AR cells + 2 uM doxorubicin) is 2.73% (inactive). For the same compound, the results for the inhibition in test [7] and in test [8] were 3.07% (inactive) and -2.74% (inactive), respectively.

Consider `CN(C=O)CP(=O)(O)CCN1CCCC1=O`, for which the viability was 126% in test [1]; 126% (inactive) in test [3]; 104% (inactive) in test [4]; 99.4% (inactive) in test [5]; 92.2% in test [6] (setting [9]); 99.4% in test [6] (setting [10]). For the same compound, the Her2 level in test [2] is 121% (inactive). Besides, the differential viability (reversal) in test [6] (H69AR cells + 2 uM doxorubicin) is 7.19% (inactive). For the same compound, the inhibition in test [7] was -4.47% (inactive); in test [8], 0.66% (inactive).

As to `COc1ccc(C2C(C(=O)NCCN3CCOCC3)c3ccccc3C(=O)N2C2CCCCC2)cc1` (stereo not given), the viability in test [1] is 88.5%; in test [3], 88.5% (inactive); in test [4], 64.3% (inactive); in test [5], 81.3% (inactive); in test [6] (setting [9]) it was 79.2%; in test [6] (setting [10]), 81.3%. Besides, the Her2 level in test [2] is 71% (inactive). Further, the differential viability (reversal) in test [6] (H69AR cells + 2 uM doxorubicin) was 2.12% (inactive). Also, the inhibition in test [7] was -3.33% (inactive); in test [8], 0% (inactive).

Consider `CCSC1=NCN(CCCC(=O)O)CN1`, for which the viability is 118% in test [1]; 118% (inactive) in test [3]; 96.3% (inactive) in test [4]; 99.9% (inactive) in test [5]; 102% in test [6] (setting [9]); 99.9% in test [6] (setting [10]). Further, in test [2], the Her2 level is 100% (inactive). For the same compound, the differential viability (reversal) in test [6] (H69AR cells + 2 uM doxorubicin) is -1.83% (inactive). The inhibition was 0.13% (inactive) in test [7] and -0.16% (inactive) in test [8].

Regarding `c1ccc2nc(-c3nc4ccccc4[nH]3)ccc2c1`, the viability in test [1] was 104%; in test [3], 104% (inactive); in test [4] it was 55.2% (inactive); in test [5] it was 66.6% (inactive); in test [6] (setting [9]), 70.6%; in test [6] (setting [10]) it was 66.6%. Moreover, the Her2 level in test [2] is 74% (inactive). For the same compound, in test [6] (H69AR cells + 2 uM doxorubicin), the differential viability (reversal) is -3.97% (inactive). For the same compound, the values for the inhibition in test [7] and in test [8] were 0% (inactive) and -1.64% (inactive), respectively.

With `CCn1cc(C2=NCC(C)O2)c2ccccc21` (stereo not given), the viability was 96.5% in test [1]; 96.5% (inactive) in test [3]; 74.8% (inactive) in test [4]; 93.5% (inactive) in test [5]; 90.3% in test [6] (setting [9]); 93.5% in test [6] (setting [10]). Also, the Her2 level in test [2] was 83% (inactive). Further, the differential viability (reversal) in test [6] (H69AR cells + 2 uM doxorubicin) was 3.18% (inactive). In addition, the inhibition in test [7] was -5.54% (inactive); in test [8], -0.32% (inactive).

Regarding `Cc1ccc(C)c(-c2nc3cc(N)ccc3o2)c1`, the viability in test [1] was 78.5%; in test [3] it was 78.5% (inactive); in test [4], 46.6% (inactive); in test [5] it was 102% (inactive); in test [6] (setting [9]), 93.8%; in test [6] (setting [10]), 102%. Besides, in test [2], the Her2 level is 106% (inactive). In addition, the differential viability (reversal) in test [6] (H69AR cells + 2 uM doxorubicin) is 8.46% (inactive). Further, the inhibition in test [7] is -1.18% (inactive); in test [8], -6.03% (inactive).

Consider `CCOC(=O)C1=C(c2ccccc2)N2CCN=C2S1`, for which the viability in test [1] was 94.5%; in test [3] it was 94.5% (inactive); in test [4], 100% (inactive); in test [5], 94.8% (inactive); in test [6] (setting [9]), 88.8%; in test [6] (setting [10]) it was 94.8%. Also, the Her2 level in test [2] was 100% (inactive). Besides, the differential viability (reversal) in test [6] (H69AR cells + 2 uM doxorubicin) is 5.97% (inactive). Besides, the inhibition in test [7] was -0.93% (inactive); in test [8], -9.68% (inactive).

As to `CC(C)CCn1c(=O)c2ccccc2n2c(CN(C)Cc3ccccc3)nnc12`, the viability is 83.5% in test [1]; 83.5% (inactive) in test [3]; 70.3% (inactive) in test [4]; 84.4% (inactive) in test [5]; 12.1% in test [6] (setting [9]); 84.4% in test [6] (setting [10]). Also, the Her2 level in test [2] was 100% (inactive). Besides, the differential viability (reversal) in test [6] (H69AR cells + 2 uM doxorubicin) is 72.3% (active). Further, the inhibition in test [7] was -6.08% (inactive); in test [8] it was 11.3% (inactive).

With `N#Cc1c(NC(=O)CSc2nnnn2C2CCCC2)sc2c1CCCC2`, the viability in test [1] is 82.5%; in test [3], 82.5% (inactive); in test [4], 94.6% (inactive); in test [5], 69.9% (inactive); in test [6] (setting [9]), 68.2%; in test [6] (setting [10]), 69.9%. Also, in test [2], the Her2 level was 85% (inactive). Moreover, the differential viability (reversal) in test [6] (H69AR cells + 2 uM doxorubicin) is 1.64% (inactive). The inhibition in test [7] is -0.53% (inactive); in test [8] it was 0.16% (inactive).
